Measured values as given in ChEMBL document CHEMBL2146464, “Structure-activity relationship study of nitrosopyrimidines acting as antifungal agents” (Bioorg Med Chem, 2012).
In brackets after ≈: the same amount, converted by molar mass. Activity calls are given as the source filed them. No cut-off for these calls is given here.

Key:
Candida albicans [1] = experiment: Antifungal activity against Candida albicans ATCC 10231 at 0.98 to 250 ug/mL after 48 hrs by NCCLS broth microdilution method; format: functional, organism-based
Outline: (§1)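 Yeast MIC by NCCLS M27-A3 broth microdilution in RPMI-1640 buffered to pH 7.0 with MOPS. Twofold dilutions of 250–0.98 µg/mL, final DMSO ≤1%. Inoculum 1–5 × 10³ CFU/mL. Incubated at 30 °C in a moist dark chamber. Read visually at 48 h. MIC100 is the lowest concentration with no visible growth versus drug-free control.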

Candida tropicalis [2] = experiment: Antifungal activity against Candida tropicalis at 0.98 to 250 ug/mL after 48 hrs by NCCLS broth microdilution method; format: functional, organism-based; outline: as §1
Cryptococcus neoformans [3] = experiment: Antifungal activity against Cryptococcus neoformans ATCC 32264 at 0.98 to 250 ug/mL after 48 hrs by NCCLS broth microdilution method; format: functional, organism-based; outline: as §1
Aspergillus flavus [4] = experiment: Antifungal activity against Aspergillus flavus ATCC 9170 at 0.98 to 250 ug/mL by NCCLS broth microdilution method; format: functional, organism-based
Outline: (§2)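 MIC by broth microdilution per NCCLS M27-A3/M38-A2 in RPMI-1640 buffered to pH 7.0 with MOPS. Twofold dilutions from 250–0.98 µg/mL, final DMSO ≤1%. Inoculum 1–5 × 10³ CFU/mL. Incubated in a moist dark chamber, 30 °C for Aspergillus and 28–30 °C for dermatophytes. Read visually when control growth allowed. Endpoint is the lowest concentration giving total inhibition of visible growth (MIC100).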

Aspergillus fumigatus [5] = experiment: Antifungal activity against Aspergillus fumigatus ATCC 26934 at 0.98 to 250 ug/mL by NCCLS broth microdilution method; format: functional, organism-based; outline: as §2
Aspergillus niger [6] = experiment: Antifungal activity against Aspergillus niger ATCC 9029 at 0.98 to 250 ug/mL by NCCLS broth microdilution method; format: functional, organism-based; outline: as §2
Nannizzia gypsea [7] = experiment: Antifungal activity against Microsporum gypseum CCC 115 at 0.98 to 250 ug/mL by NCCLS broth microdilution method; format: functional, organism-based; outline: as §2
Trichophyton rubrum [8] = experiment: Antifungal activity against Trichophyton rubrum CCC 110 at 0.98 to 250 ug/mL by NCCLS broth microdilution method; format: functional, organism-based; outline: as §2
[9] = system: Trichophyton mentagrophytes; experiment: Antifungal activity against Trichophyton mentagrophytes ATCC 9972 at 0.98 to 250 ug/mL by NCCLS broth microdilution method; format: functional, organism-based; outline: as §2
Candida albicans [10] = experiment: Antifungal activity against Candida albicans ATCC 10231 after 48 hrs by NCCLS broth microdilution method; format: functional; settings: ATCC 10231, 48 h, read-out: MIC100; outline: as §1
Candida tropicalis [11] = experiment: Antifungal activity against Candida tropicalis after 48 hrs by NCCLS broth microdilution method; format: functional; settings: read-out: MIC100; outline: as §1
Cryptococcus neoformans [12] = experiment: Antifungal activity against Cryptococcus neoformans ATCC 32264 after 48 hrs by NCCLS broth microdilution method; format: functional; settings: ATCC 32264, 48 h, read-out: MIC100; outline: as §1
Aspergillus flavus [13] = experiment: Antifungal activity against Aspergillus flavus ATCC 9170 by NCCLS broth microdilution method; format: functional; settings: read-out: MIC100; outline: as §2
Aspergillus fumigatus [14] = experiment: Antifungal activity against Aspergillus fumigatus ATCC 26934 by NCCLS broth microdilution method; format: functional; settings: read-out: MIC100; outline: as §2
Aspergillus niger [15] = experiment: Antifungal activity against Aspergillus niger ATCC 9029 by NCCLS broth microdilution method; format: functional; settings: read-out: MIC100; outline: as §2
Nannizzia gypsea [16] = experiment: Antifungal activity against Microsporum gypseum CCC 115 by NCCLS broth microdilution method; format: functional; settings: read-out: MIC100; outline: as §2
Trichophyton rubrum [17] = experiment: Antifungal activity against Trichophyton rubrum CCC 110 by NCCLS broth microdilution method; format: functional; settings: read-out: MIC100; outline: as §2
[18] = system: Trichophyton mentagrophytes; experiment: Antifungal activity against Trichophyton mentagrophytes ATCC 9972 by NCCLS broth microdilution method; format: functional; settings: read-out: MIC100; outline: as §2
Candida tropicalis [19] = experiment: Antifungal activity against Candida tropicalis by microplate reader analysis; format: functional
Candida albicans [20] = experiment: Antifungal activity against Candida albicans ATCC 10231 after 24 hrs by microplate reader analysis; format: functional; settings: ATCC 10231, 24 h
Outline: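 96-well RPMI-1640 wells with compound at final 250–0.98 µg/mL (DMSO ≤1%). Inoculum 100 µL, 1–5 × 10³ CFU/mL, 200 µL final. Each well includes growth (DMSO, no compound) and sterility controls. % inhibition = 100 − (CTW−SCW)/(GCW−SCW) × 100, run in duplicate.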

Cryptococcus neoformans [21] = experiment: Antifungal activity against Cryptococcus neoformans ATCC 32264 after 48 hrs by microplate reader analysis; format: functional; settings: ATCC 32264, 48 h
Outline: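 Microplate growth-inhibition assay in RPMI-1640, compound at final 250–0.98 µg/mL (DMSO ≤1%). Inoculum 1–5 × 10³ CFU/mL. Sterility and DMSO growth controls included. Percent inhibition is computed from blank-corrected OD relative to the growth control, tested in duplicate.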

Compound | Activity (Candida albicans [1]) | Activity (Candida tropicalis [2]) | Activity (Cryptococcus neoformans [3]) | Activity (Aspergillus flavus [4]) | Activity (Aspergillus fumigatus [5]) | Activity (Aspergillus niger [6]) | Activity (Nannizzia gypsea [7]) | Activity (Trichophyton rubrum [8]) | Activity [9] | other results
CC(C)Nc1nc(N)nc(Nc2cccc(Cl)c2)c1N=O | inactive | inactive | inactive | inactive | inactive | inactive | inactive | inactive | inactive | 
CNc1nc(N)nc(NCc2ccccc2)c1N=O | inactive | inactive | inactive | inactive | inactive | inactive | inactive | inactive | inactive | 
COc1nc(N)nc2c1NC(=O)[C@H](Cc1ccccc1)N2 | inactive | inactive | inactive | inactive | inactive | inactive | inactive | inactive | inactive | 
Nc1nc(NC23CC4CC(CC(C4)C2)C3)c(N=O)c(=O)[nH]1 | inactive | inactive | inactive | inactive | inactive | inactive | inactive | inactive | inactive | 
CCOC(=O)[C@H](Cc1ccccc1)Nc1nc(N)nc(OCC2CCCCC2)c1N=O | inactive | inactive | inactive | inactive | inactive | inactive | inactive | inactive | inactive | 
CCOC(=O)CNc1nc(N)nc(OC)c1N=O | inactive | inactive | inactive | inactive | inactive | inactive | inactive | inactive | inactive | 
COc1nc(N)c(N=O)c(N2CCCC2)n1 | inactive | inactive | inactive | inactive | inactive | inactive | inactive | inactive | inactive | 
CN(C/C=C/C#CC(C)(C)C)Cc1cccc2ccccc12 [TERBINAFINE] |  |  |  |  |  |  |  |  |  | MIC (Candida albicans [10]): 0.98 µg/mL (≈ 3.36 µM); MIC (Candida tropicalis [11]): 1.95 µg/mL (≈ 6.69 µM); MIC (Cryptococcus neoformans [12]): 0.49 µg/mL (≈ 1.68 µM); MIC (Aspergillus flavus [13]): 0.98 µg/mL (≈ 3.36 µM); MIC (Aspergillus fumigatus [14]): 0.98 µg/mL (≈ 3.36 µM); MIC (Aspergillus niger [15]): 1.96 µg/mL (≈ 6.73 µM); MIC (Nannizzia gypsea [16]): 0.04 µg/mL (≈ 0.137 µM); MIC (Trichophyton rubrum [17]): 0.01 µg/mL (≈ 0.0343 µM); MIC [18]: 0.03 µg/mL (≈ 0.103 µM)
C[C@@H]1[C@H](O)[C@@H](C)/C=C/C=C/C=C/C=C/C=C/C=C/C=C/[C@H](O[C@@H]2O[C@H](C)[C@@H](O)[C@H](N)[C@@H]2O)C[C@@H]2O[C@](O)(C[C@@H](O)C[C@@H](O)[C@H](O)CC[C@@H](O)C[C@@H](O)CC(=O)O[C@H]1C)C[C@H](O)[C@H]2C(=O)O [AMPHOTERICIN B] |  |  |  |  |  |  |  |  |  | MIC (Candida albicans [10]): 0.98 µg/mL (≈ 1.06 µM); MIC (Candida tropicalis [11]): 0.98 µg/mL (≈ 1.06 µM); MIC (Cryptococcus neoformans [12]): 0.25 µg/mL (≈ 0.271 µM); MIC (Aspergillus flavus [13]): 0.49 µg/mL (≈ 0.53 µM); MIC (Aspergillus fumigatus [14]): 0.49 µg/mL (≈ 0.53 µM); MIC50 (Candida tropicalis [19]): 0.49 µg/mL (≈ 0.53 µM); MIC (Aspergillus niger [15]): 0.49 µg/mL (≈ 0.53 µM); MIC (Nannizzia gypsea [16]): 0.12 µg/mL (≈ 0.13 µM); MIC (Trichophyton rubrum [17]): 0.06 µg/mL (≈ 0.0649 µM); MIC [18]: 0.06 µg/mL (≈ 0.0649 µM); MIC50 (Candida albicans [20]): 0.49 µg/mL (≈ 0.53 µM); MIC50 (Cryptococcus neoformans [21]): 0.98 µg/mL (≈ 1.06 µM)
COc1nc(N)nc2c1nnn2C12CC3CC(CC(C3)C1)C2 | inactive | inactive | inactive | inactive | inactive | inactive | inactive | inactive | inactive | 
COc1nc(N)nc(NCCO)c1N=O | inactive | inactive | inactive | inactive | inactive | inactive | inactive | inactive | inactive | 
COc1nc(NCCOC(C)=O)nc(Nc2ccccc2)c1N=O | inactive | inactive | inactive | inactive | inactive | inactive | inactive | inactive | inactive | 
CC(=O)N1CCN(c2ccc(OCC3COC(Cn4ccnc4)(c4ccc(Cl)cc4Cl)O3)cc2)CC1 (stereo not given) [KETOCONAZOLE] |  |  |  |  |  |  |  |  |  | MIC (Candida albicans [10]): 0.98 µg/mL (≈ 1.84 µM); MIC (Candida tropicalis [11]): 0.49 µg/mL (≈ 0.922 µM); MIC (Cryptococcus neoformans [12]): 0.25 µg/mL (≈ 0.47 µM); MIC (Aspergillus flavus [13]): 0.12 µg/mL (≈ 0.226 µM); MIC (Aspergillus fumigatus [14]): 0.49 µg/mL (≈ 0.922 µM); MIC (Aspergillus niger [15]): 0.25 µg/mL (≈ 0.47 µM); MIC (Nannizzia gypsea [16]): 0.06 µg/mL (≈ 0.113 µM); MIC (Trichophyton rubrum [17]): 0.03 µg/mL (≈ 0.0565 µM); MIC [18]: 0.03 µg/mL (≈ 0.0565 µM)
